The M2OR odorant receptor database
Positions count from the first letter of the chain named.

What was measured:
Conditions in all cases: stereoisomer not certain
OR5K3 (Homo sapiens) = molecular target: T1, OR5K3 (Homo sapiens) (UniProt A6NET4)
T1 sequence (whole entry): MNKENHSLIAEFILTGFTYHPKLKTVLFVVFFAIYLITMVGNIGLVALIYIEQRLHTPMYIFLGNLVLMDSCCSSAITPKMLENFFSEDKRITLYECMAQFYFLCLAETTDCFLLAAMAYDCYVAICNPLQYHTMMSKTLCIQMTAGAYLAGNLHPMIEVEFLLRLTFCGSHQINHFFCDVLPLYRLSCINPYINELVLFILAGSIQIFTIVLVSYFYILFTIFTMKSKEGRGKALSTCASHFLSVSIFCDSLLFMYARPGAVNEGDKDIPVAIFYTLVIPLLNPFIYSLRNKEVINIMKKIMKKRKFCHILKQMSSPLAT
Procedure, shortened: (§1)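 Each receptor–molecule pair is labelled responsive or non-responsive (inactive) according to whether the original authors judged the measured signal statistically different from baseline. The data were taken from the main text and supplementary material of published papers and checked for typos and inconsistencies. Assay methods differed by source, with transient luciferase assays in mammalian cell lines being common.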

OR5K4 (Homo sapiens) = molecular target: T2, OR5K4 (Homo sapiens) (UniProt A6NMS3)
T2 sequence (whole entry): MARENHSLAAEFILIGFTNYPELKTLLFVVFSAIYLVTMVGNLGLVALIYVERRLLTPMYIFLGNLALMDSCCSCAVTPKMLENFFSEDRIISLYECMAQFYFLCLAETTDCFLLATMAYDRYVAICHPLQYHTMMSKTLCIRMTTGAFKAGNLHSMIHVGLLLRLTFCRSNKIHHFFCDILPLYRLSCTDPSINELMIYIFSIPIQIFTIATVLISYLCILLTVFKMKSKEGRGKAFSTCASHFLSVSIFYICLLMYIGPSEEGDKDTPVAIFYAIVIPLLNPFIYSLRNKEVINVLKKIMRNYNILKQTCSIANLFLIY
Procedure, shortened: as §1

OR5M3 (Homo sapiens) = molecular target: T3, OR5M3 (Homo sapiens) (UniProt Q8NGP4)
T3 sequence (whole entry): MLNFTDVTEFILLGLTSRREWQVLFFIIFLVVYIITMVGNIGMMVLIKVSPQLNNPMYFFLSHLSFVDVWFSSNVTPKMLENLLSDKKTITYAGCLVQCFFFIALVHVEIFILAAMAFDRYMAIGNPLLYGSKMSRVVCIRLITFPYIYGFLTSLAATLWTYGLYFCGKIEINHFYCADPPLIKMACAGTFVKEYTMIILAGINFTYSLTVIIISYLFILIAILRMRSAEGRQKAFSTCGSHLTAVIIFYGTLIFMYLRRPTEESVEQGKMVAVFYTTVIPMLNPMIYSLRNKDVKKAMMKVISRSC
Procedure, shortened: as §1

OR5L1 (Homo sapiens) = molecular target: T4, OR5L1 (Homo sapiens) (UniProt Q8NGL2)
T4 sequence (whole entry): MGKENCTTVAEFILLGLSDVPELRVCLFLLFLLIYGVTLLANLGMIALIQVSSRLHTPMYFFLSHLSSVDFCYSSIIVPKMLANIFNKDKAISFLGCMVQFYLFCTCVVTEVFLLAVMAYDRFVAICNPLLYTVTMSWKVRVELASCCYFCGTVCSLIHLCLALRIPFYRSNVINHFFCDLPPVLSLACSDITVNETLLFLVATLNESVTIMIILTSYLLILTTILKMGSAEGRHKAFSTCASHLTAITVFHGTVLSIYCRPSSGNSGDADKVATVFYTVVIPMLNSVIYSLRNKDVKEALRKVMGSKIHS
Procedure, shortened: as §1

OR5L2 (Homo sapiens) = molecular target: T5, OR5L2 (Homo sapiens) (UniProt Q8NGL0)
T5 sequence (whole entry): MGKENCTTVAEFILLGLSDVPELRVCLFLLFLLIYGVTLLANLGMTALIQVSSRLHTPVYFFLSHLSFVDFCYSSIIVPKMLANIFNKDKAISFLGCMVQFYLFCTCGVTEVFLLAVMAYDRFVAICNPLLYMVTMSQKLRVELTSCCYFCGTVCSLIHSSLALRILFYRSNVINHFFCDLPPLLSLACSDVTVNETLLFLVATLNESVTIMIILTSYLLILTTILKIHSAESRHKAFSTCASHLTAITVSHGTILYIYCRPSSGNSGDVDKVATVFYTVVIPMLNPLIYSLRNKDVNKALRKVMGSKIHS
Procedure, shortened: as §1

OR5M1 (Homo sapiens) = molecular target: T6, OR5M1 (Homo sapiens) (UniProt Q8NGP8)
T6 sequence (whole entry): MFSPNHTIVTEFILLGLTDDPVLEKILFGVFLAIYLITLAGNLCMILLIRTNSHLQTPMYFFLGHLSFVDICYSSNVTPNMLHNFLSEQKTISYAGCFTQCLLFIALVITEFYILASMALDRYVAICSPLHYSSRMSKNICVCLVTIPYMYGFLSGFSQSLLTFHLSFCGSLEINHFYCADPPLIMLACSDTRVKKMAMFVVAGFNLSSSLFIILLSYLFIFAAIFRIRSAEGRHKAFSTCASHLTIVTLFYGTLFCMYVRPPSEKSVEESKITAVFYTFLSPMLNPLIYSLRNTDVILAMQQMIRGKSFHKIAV
Procedure, shortened: as §1

OR5M1 T295R M301I = system: T7, OR5M1 T295R M301I
T7 sequence (whole entry): T6 sequence (whole entry) with T295R, M301I
Procedure, shortened: as §1

OR5M10 (Homo sapiens) = molecular target: T8, OR5M10 (Homo sapiens) (UniProt Q6IEU7)
T8 sequence (whole entry): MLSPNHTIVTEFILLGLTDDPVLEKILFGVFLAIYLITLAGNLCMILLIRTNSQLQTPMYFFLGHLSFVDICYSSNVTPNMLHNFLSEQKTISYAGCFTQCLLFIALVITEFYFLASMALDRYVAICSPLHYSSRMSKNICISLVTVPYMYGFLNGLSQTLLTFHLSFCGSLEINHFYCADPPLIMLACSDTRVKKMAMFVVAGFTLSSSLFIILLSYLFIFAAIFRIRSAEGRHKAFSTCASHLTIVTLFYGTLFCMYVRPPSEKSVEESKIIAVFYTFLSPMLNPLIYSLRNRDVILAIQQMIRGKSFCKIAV
Procedure, shortened: as §1

OR5M11 (Homo sapiens) = molecular target: T9, OR5M11 (Homo sapiens) (UniProt Q96RB7)
T9 sequence (whole entry): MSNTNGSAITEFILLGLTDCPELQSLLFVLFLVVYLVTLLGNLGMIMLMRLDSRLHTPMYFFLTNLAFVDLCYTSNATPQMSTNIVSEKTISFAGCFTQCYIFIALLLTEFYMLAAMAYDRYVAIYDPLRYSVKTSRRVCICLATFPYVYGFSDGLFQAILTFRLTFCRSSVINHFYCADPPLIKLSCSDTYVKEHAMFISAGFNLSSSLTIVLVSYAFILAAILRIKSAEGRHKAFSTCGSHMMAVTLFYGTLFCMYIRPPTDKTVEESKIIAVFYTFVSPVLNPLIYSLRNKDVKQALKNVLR
Procedure, shortened: as §1

OR5M3 N3Y A156T = system: T10, OR5M3 N3Y A156T
T10 sequence (whole entry): T3 sequence (whole entry) with N3Y, A156T
Procedure, shortened: as §1

OR5M8 (Homo sapiens) = molecular target: T11, OR5M8 (Homo sapiens) (UniProt Q8NGP6)
T11 sequence (whole entry): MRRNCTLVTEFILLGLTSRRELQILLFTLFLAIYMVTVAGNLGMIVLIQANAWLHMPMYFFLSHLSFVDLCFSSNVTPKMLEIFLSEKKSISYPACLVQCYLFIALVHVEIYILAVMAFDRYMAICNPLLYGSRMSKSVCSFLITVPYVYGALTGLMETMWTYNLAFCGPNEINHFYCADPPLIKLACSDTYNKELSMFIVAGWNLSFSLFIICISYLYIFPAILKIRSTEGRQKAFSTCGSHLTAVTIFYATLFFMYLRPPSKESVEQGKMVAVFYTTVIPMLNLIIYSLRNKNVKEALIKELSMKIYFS
Procedure, shortened: as §1

OR5M9 (Homo sapiens) = molecular target: T12, OR5M9 (Homo sapiens) (UniProt Q8NGP3)
T12 sequence (whole entry): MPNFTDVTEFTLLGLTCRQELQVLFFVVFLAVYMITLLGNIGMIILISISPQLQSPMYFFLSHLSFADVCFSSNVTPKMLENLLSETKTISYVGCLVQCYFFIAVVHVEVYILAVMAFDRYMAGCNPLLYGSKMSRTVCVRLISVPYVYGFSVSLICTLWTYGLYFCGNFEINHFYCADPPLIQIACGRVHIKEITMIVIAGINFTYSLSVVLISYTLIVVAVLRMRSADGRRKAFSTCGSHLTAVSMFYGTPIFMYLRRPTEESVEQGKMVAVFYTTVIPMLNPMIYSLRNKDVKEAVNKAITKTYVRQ
Procedure, shortened: as §1

OR5MA L2F C311H = system: T13, OR5MA L2F C311H
T13 sequence (whole entry): T8 sequence (whole entry) with L2F, C311H
Procedure, shortened: as §1

OR5MA L2F Q54H C311H = system: T14, OR5MA L2F Q54H C311H
T14 sequence (whole entry): T8 sequence (whole entry) with L2F, Q54H, C311H
Procedure, shortened: as §1

OR5P2 (Homo sapiens) = molecular target: T15, OR5P2 (Homo sapiens) (UniProt Q8WZ92)
T15 sequence (whole entry): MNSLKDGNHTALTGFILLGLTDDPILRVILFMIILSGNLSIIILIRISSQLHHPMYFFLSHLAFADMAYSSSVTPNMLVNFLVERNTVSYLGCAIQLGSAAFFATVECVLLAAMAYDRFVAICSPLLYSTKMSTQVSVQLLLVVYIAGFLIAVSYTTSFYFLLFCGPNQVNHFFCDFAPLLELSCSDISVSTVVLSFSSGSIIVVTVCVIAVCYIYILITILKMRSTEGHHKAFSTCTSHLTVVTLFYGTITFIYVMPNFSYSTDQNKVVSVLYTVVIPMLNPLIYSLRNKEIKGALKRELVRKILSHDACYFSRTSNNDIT
Procedure, shortened: as §1

OR5P3 (Homo sapiens) = molecular target: T16, OR5P3 (Homo sapiens) (UniProt Q8WZ94)
T16 sequence (whole entry): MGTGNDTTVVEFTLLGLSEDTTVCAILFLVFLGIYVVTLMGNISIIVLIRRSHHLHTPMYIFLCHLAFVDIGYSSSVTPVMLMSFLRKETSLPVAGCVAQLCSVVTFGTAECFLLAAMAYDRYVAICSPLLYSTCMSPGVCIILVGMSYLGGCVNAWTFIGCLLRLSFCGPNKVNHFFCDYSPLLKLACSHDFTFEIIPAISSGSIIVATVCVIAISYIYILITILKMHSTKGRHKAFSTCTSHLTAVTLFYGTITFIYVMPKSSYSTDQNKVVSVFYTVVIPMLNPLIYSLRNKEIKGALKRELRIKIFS
Procedure, shortened: as §1

OR5P3 L301R = system: T17, OR5P3 L301R
T17 sequence (whole entry): T16 sequence (whole entry) with L301R
Procedure, shortened: as §1

OR5R1 C122R S128G F184L = system: T18, OR5R1 C122R S128G F184L
T18 sequence (whole entry): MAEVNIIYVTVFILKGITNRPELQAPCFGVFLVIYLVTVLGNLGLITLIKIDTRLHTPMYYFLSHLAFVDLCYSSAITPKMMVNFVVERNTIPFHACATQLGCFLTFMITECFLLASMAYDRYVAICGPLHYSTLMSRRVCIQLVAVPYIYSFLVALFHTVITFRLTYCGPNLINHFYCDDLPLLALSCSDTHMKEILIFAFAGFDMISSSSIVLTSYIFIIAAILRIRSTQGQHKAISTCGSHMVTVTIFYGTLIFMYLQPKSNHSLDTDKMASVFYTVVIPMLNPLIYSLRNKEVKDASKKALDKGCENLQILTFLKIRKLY
Procedure, shortened: as §1

OR5T1 (Homo sapiens) = molecular target: T19, OR5T1 (Homo sapiens) (UniProt Q8NG75)
T19 sequence (whole entry): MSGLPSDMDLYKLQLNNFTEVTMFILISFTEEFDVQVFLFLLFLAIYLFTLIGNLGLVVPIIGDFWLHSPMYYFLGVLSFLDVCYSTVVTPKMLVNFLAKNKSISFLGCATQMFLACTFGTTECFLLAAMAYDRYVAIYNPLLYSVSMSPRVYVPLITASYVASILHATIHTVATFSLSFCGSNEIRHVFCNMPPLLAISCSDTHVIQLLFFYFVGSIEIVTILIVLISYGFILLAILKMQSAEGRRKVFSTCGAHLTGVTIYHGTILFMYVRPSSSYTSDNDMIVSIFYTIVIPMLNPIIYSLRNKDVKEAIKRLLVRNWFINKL
Procedure, shortened: as §1

OR5T2 (Homo sapiens) = molecular target: T20, OR5T2 (Homo sapiens) (UniProt Q8NGG2)
T20 sequence (whole entry): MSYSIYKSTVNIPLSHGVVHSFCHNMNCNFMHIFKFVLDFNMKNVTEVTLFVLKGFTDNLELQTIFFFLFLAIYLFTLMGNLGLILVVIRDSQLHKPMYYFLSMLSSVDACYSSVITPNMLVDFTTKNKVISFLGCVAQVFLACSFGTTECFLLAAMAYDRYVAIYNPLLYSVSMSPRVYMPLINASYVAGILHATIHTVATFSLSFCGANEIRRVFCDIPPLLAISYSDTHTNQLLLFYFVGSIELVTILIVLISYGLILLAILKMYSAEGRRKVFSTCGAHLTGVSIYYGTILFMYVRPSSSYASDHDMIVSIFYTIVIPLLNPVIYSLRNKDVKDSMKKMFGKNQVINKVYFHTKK
Procedure, shortened: as §1

Measured: odorant receptor agonist call

COc1nccnc1CC(C)C
inactive: OR5K3 (Homo sapiens) | OR5K4 (Homo sapiens) | OR5M3 (Homo sapiens)

CCc1nccnc1OC
inactive: OR5K3 (Homo sapiens) | OR5K4 (Homo sapiens)

COc1nccnc1C(C)C
inactive: OR5K3 (Homo sapiens) | OR5K4 (Homo sapiens) | OR5M3 (Homo sapiens)

CCC1OC(C)=C(O)C1=O (centres undefined)
active: OR5M3 (Homo sapiens)
inactive: all other assays above

COc1cnccn1
inactive: OR5K3 (Homo sapiens) | OR5K4 (Homo sapiens)

CCC(C)c1nccnc1OC (centres undefined)
inactive: OR5K3 (Homo sapiens) | OR5K4 (Homo sapiens) | OR5M3 (Homo sapiens)

Cc1occc1S
inactive: OR5M3 (Homo sapiens)

Cc1cccc(C)c1O
inactive: OR5M3 (Homo sapiens)

CC1=C(O)C(=O)OC1C (centres undefined)
inactive: all assays above

CCC(S)C(C)CO (centres undefined)
not listed: OR5M1 T295R M301I | OR5M3 N3Y A156T | OR5MA L2F C311H | OR5MA L2F Q54H C311H | OR5P3 L301R | OR5R1 C122R S128G F184L
inactive: all other assays above
